In the library only some 2.1% were active in any assay of this set; here they are far more common.
FXIIa inh: blocks human coagulation factor XIIa protease activity; inhibition, % at 5 µM; AID 800; P00748; 220,000 compounds, 0.3% hits; purified FXIIa, Boc-QGR-AMC fluorogenic substrate, 2 h; in the data active = inhibition above about 40%;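 note: 0% = enzyme with no compound and 100% = blank without enzyme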
hK5 inh: kallikrein 5 (human) inhibition; recombinant hK5, fluorogenic AMC substrate cleavage; Q9Y337; 210,000 compounds, 0.59% hits; inhibition, % at 5 µM;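 active = inhibition of 40% or more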;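 note: 0% = enzyme controls without compound and 100% = no-enzyme blanks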
Target sequence (Q9Y337 67-293 limits assumed): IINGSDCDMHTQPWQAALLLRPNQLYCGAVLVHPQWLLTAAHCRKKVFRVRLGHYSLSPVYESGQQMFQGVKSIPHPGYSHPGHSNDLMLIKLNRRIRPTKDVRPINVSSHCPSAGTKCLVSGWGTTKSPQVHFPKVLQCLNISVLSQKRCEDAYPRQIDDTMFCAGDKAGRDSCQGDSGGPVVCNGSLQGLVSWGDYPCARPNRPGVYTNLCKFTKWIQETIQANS
EP2 modulator: EP2 receptor (human) modulation | P43116 | EP2-expressing cells, cAMP HTRF FRET, PGE2 co-stimulation | induction, % at 25 µM | 260,000 compounds, 0.83% hits | AID 940;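 active = compounds whose cAMP rise, as percent of the full-agonist control response, exceeds 60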;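 note: rat C6 glioma line stably carrying human EP2 under a CMV promoter; the protocol text gives 20 µM as final concentration; 100% = response of wells given 1 µM PGE2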
Target sequence (P43116 whole entry, looked up): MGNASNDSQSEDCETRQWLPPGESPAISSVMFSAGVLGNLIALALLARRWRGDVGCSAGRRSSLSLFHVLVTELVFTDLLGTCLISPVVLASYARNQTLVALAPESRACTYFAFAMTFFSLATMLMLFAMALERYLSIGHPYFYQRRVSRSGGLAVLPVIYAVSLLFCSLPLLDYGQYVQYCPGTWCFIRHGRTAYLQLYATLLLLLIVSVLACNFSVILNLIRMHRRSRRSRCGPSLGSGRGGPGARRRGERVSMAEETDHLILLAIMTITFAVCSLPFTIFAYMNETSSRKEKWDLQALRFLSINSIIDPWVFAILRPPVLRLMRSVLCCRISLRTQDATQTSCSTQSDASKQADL
FXIa inh 1536: inhibitors of human coagulation factor XIa. P03951. purified FXIa, Boc-Glu-Ala-Arg-AMC fluorogenic substrate. inhibition, % at 5 µM. 220,000 compounds, 0.14% hits. AID 798;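 active = inhibition of at least 40%; inactive = inhibition below 40%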;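 note: fluorescence of freed AMC excited at 355 nm; 0% = enzyme without compound and 100% = no enzyme blank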
EP2 antag: inhibitors of human EP2 prostaglandin E2 receptor | P43116 | C6 glioma cells expressing human EP2, cAMP TR-FRET; cells stimulated with saturating PGE2 | inhibition, % at 25 µM | 260,000 compounds, 0.52% hits | AID 1422;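 active = percent inhibition above 40 after rounding to a whole number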;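 note: rat C6 glioma host cells with rolipram phosphodiesterase inhibitor present; the protocol text gives 20 µM as final concentration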
thrombin 1536: inhibitors of human thrombin; inhibition, % at 5 µM; alpha-thrombin, Boc-VPR-AMC fluorogenic substrate cleavage; 220,000 compounds, 0.26% hits; P00734;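 active = inhibition at or above 40%; inactive = inhibition below 40%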;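 note: 0% = enzyme with no compound and 100% = wells without enzyme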
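Material: human alpha-thrombin protein; Also added: Boc-VPR-AMC substrate, 15 µM final; Timing: enzyme reaction carried out at room temperature; Signal: fluorescence, ex 355 nm, em 460 nm; Measure: % inhibition of thrombin; Controls: enzyme without compound as high, wells lacking enzyme as low.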
* hit, by the source's call; · = no result shown; ! = a repeat was not active.

SMILES | FXIIa inh | hK5 inh | EP2 modulator | FXIa inh 1536 | EP2 antag | thrombin 1536
COc1ccc(OC)c(/C=N/Nc2cc(C)nc(N3CCOCC3)n2)c1 | 40* | 58* | 2 | 34 | 2 | 13
CCC(=O)N1CCc2cc(S(=O)(=O)CCC(=O)Nc3ccc(CC)cc3)ccc21 | 6 | -28 | -19 | -12 | · | -4
O=C(NCCCN=C1NS(=O)(=O)c2ccccc21)c1ccco1 | 10 | -7 | 25 | 6 | 7 | -1
O=[N+]([O-])c1ccc(NC(=S)NCCc2ccc(Cl)cc2)cc1 | 21 | -8 | -18 | 19 | 74* | 0
CCOC(=O)C1CCCN(c2c(NCCCN(C)c3ccccc3)c(=O)c2=O)C1 (stereo unspecified) | 26 | 42* | 25 | 11 | 7 | 22
COCCCn1c(=O)/c(=C\c2ccccc2OC(C)C)s/c1=C(/C#N)C(=O)Nc1ccc(C(=O)O)cc1 | 49* | 38 | -20 | 28 | 8 | 8
COc1cccc(Nc2ccc(Nc3cccc(OC)c3)nn2)c1 | 7 | 53* | -6 | 9 | 3 | 15
CCc1ccc(N(C(C)=O)c2nc(CCl)cs2)cc1 | 24 | 88* | -11 | 30 | 22 | 12
CN1CCN(CC(=O)Nc2ccccc2Sc2ccccc2)CC1 | 1 | -3 | 28 | -3 | 7 | -10
CCOc1ccc(/C=C(\C#N)C(=O)c2c(C)[nH]c3ccccc23)cc1OC | 14 | -11 | 8 | 6 | 6 | -5
COc1ccccc1CN(Cc1cc2cccc(C)c2[nH]c1=O)C(c1nnnn1C(C)(C)C)C(C)C (stereo unspecified) | · | · | 88* | · | 12 | ·
CC(=O)N1N=C(c2cccs2)CC1c1ccc(C)o1 (stereo unspecified) | 1 | -14 | 0 | 9 | 10 | -1
CN(Cc1cc2ccccc2[nH]c1=O)S(C)(=O)=O | 1 | 47* | 5 | -7 | 8 | -4
CCOC(=O)Cn1c(C(F)(F)F)nc2nc(Cl)c(Cl)nc21 | · | · | -33 | · | 40* | ·
CCN(CC)C(=O)N1CCC(c2ccncc2)CC1 | · | · | -29 | · | · | ·
Cc1cccnc1NC(=S)Nc1ccccc1 | · | · | -32 | · | 10 | ·
CC1C(=NO)C(C)C(c2ccccc2)NC1c1ccccc1 (stereo unspecified) | 19 | -3 | 30 | -3 | 11 | 3
Cc1ccc(S(=O)(=O)N2CCN(CC(=O)N/N=C\c3cccnc3)CC2)cc1 | 6 | 41* | 14 | 11 | 2 | 11
CCC(C(=O)OCC(=O)Nc1ccc(SC(F)F)cc1)c1ccccc1 (stereo unspecified) | -2 | 24 | 25 | 3 | 8 | 51*
COC(=O)c1ccc(COC(=O)CNS(=O)(=O)c2ccccc2)cc1 | 26 | 23 | -13 | 31 | 13 | 55*
CCOC(=O)N1CCN(C(=O)C2CCCN(S(=O)(=O)c3cc(C)ccc3OC)C2)CC1 (stereo unspecified) | 0 | 40* | 11 | 1 | 14 | 104*
Cc1ccc2c(c1)C=CC(C)N2C(=O)c1ccccc1 (stereo unspecified) | -1 | 5 | 64* | 4 | 6 | -18
O=C(Oc1ccc(=O)n(-c2ccccc2)n1)c1ccc(F)cc1 | 16 | 10 | 3 | 36 | 6 | 6
Cc1ccc(C)c2[nH]c(=O)c(CN(Cc3ccco3)S(=O)(=O)c3ccc(F)cc3)cc12 | · | · | 34 | · | 8 | ·
O=C(O)[C@@H]1[C@H](C(=O)Nc2cccc3cccnc23)[C@@H]2CC[C@H]1O2 | · | · | -54 | · | 58* | ·
SMILES | FXIIa inh | hK5 inh | EP2 modulator | FXIa inh 1536 | EP2 antag | thrombin 1536
C/C(N)=C(/C#N)C(=O)CSc1nc2cc(Cl)ccc2s1 | 3 | -23 | 0 | -12 | 7 | 41*
O=C(Cn1cc2c(n1)CCCC2)NCc1ccccn1 | 16 | 45* | 16 | 12 | 3 | 18
CC(=O)Nc1ccc(S(=O)(=O)n2cnc3cc(C)c(C)cc32)cc1 | 12 | 92* | 18 | -1 | · | 104*
O=C(COC(=O)c1ccccc1Br)NCCc1ccc(F)cc1 | 1 | -3 | -59 | -3 | 6 | -7
COc1ccc(C)cc1NC(=O)c1ccc(S(=O)(=O)N2CCOCC2)cc1 | 4 | 0 | -23 | 0 | 9 | -6
N#C/C(=C\c1ccc(Cl)cc1)c1nc(-c2ccco2)cs1 | 0 | -19 | 38 | -5 | 1 | -8
Nc1nc(CN2CCOCC2)cs1 | 15 | -4 | 21 | 1 | 8 | 0
CCCC(=O)Nc1ncnc2c1ncn2[C@@H]1O[C@@H]2COP(=O)(O)O[C@H]2[C@H]1OC(=O)CCC | 7 | -7 | 109* | 13 | 2 | -4
Cc1oc2c(c1C(=O)c1ccccc1)C(=O)C(=O)c1ccccc1-2 | 8 | -12 | -44 | 11 | 57* | 1
COc1cc2cc(CN(Cc3cccnc3)S(=O)(=O)c3ccc(C)cc3)c(=O)[nH]c2cc1OC | · | · | -46 | · | 8 | ·
Cc1nc2cc(N3CCC(C)CC3)c(NC(=O)C3CC3)cc2c(=O)n1Cc1ccccc1 | · | · | 34 | · | 12 | ·
CC(C)(C)C(=O)c1cn(CC(=O)NCc2cccs2)c2ccccc12 | · | · | -6 | · | 6 | ·
COc1ccc(-c2cc(C(=O)OCC(C)=O)c3cc(Br)ccc3n2)cc1 | · | · | 54 | · | 18 | ·
O=C(Cn1c(-c2ccccn2)nc2ccccc21)N/N=C/c1ccccn1 | 8 | -3 | -17 | -2 | 4 | -8
CSC1=N/C(=C\c2ccc(C)o2)C(=O)S1 | 21 | 102* | 0 | 2 | 14 | 104*
COc1ccc(C2(C(=O)NCc3ccccc3Cl)CCOCC2)cc1OC | 12 | 3 | 10 | 0 | 13 | -3
O=C(Nc1ccccc1-c1nnn(CC(=O)N2CCc3ccccc3C2)n1)C1CCC1 | 12 | 56* | -25 | -2 | 14 | 3
O=C(Cc1c(Cl)cccc1Cl)N1CCn2c(nnc2C2CC2)C1 | · | · | -39 | · | 0 | ·
CCOc1ccc(-n2c(SCC(N)=O)nc3ccccc3c2=O)cc1 | · | · | -8 | · | 5 | ·
COC(=O)[C@@H](NC(=O)O[C@@H]1C(=O)c2ccc(OC)cc2O[C@H]1c1cccc(C(F)(F)F)c1)C(C)C | 6 | -12 | 62* | -8 | · | -2
O=C(N/N=C/c1c[nH]c2ccccc12)c1cc(-c2ccc3ccccc3c2)n[nH]1 | 12 | -7 | -14 | 7 | 22 | -5
O=S(=O)(/C=C/c1ccccc1)c1ccccc1 | 5 | -17 | 9 | -2 | 12 | 1
O=C(c1cccc2nccnc12)N1CC[C@@H](c2ccccc2)[C@H](O)C1 | · | · | -38 | · | 3 | ·
CC1(C)CC(=O)C(C=NCCN2CCN(C(=O)CCl)CC2)=C(O)C1 | 6 | 0 | -3 | 1 | 12 | -5

High-throughput results (PubChem BioAssay)
